Test results published in ChEMBL document CHEMBL3085659, “Synthesis, antiproliferative and apoptosis-inducing activity of thiazolo[5,4-d]pyrimidines” (Eur J Med Chem, 2013).
Activity calls are given as the source filed them. No cut-off for these calls is given here.

Experiments:
A549 [1] = test: Antiproliferative activity against human A549 cells after 48 hrs by SRB assay; assay type: functional, cell-based; conditions: A549, 48 h
HL-60 [2] = test: Cell cycle arrest in human HL60 cells assessed as accumulation at G2 phase at 30 uM after 24 hrs using propidium iodide staining by flow cytometry (reference value: 10%); assay type: functional
[3] = Antiproliferative activity against human MIAPaCa2 cells after 48 hrs by SRB assay; assay type: functional, cell-based; conditions: MIA PaCa-2, 48 h
HL-60 [4] = test: Cell cycle arrest in human HL60 cells assessed as accumulation at G1 phase at 30 uM after 24 hrs using propidium iodide staining by flow cytometry (reference value: 40%); assay type: functional
HL-60 [5] = test: Induction of apoptosis in human HL60 cells assessed as loss of mitochondrial potential at 30 uM after 24 hrs using rhodamine-123 staining by flow cytometric analysis (reference value: 2%); assay type: functional
[6] = Antiproliferative activity against human MIAPaCa2 cells assessed as growth inhibition at 10 uM after 48 hrs by SRB assay; assay type: functional; conditions: MIA PaCa-2, 48 h, read-out: GI
PC-3 [7] = test: Antiproliferative activity against human PC3 cells assessed as growth inhibition at 10 uM after 48 hrs by SRB assay; assay type: functional; conditions: PC-3, 48 h, read-out: GI
HL-60 [8] = test: Induction of apoptosis in human HL60 cells assessed as morphological changes at 5 to 30 uM after 24 hrs using DAPI staining by fluorescence microscopic analysis; assay type: functional, cell-based
Method in brief: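 HL-60 treated 24 h at indicated concentrations, then methanol-fixed, DAPI-stained and examined by fluorescence microscopy for cellular and nuclear apoptotic morphology, following the A549 protocol.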

PC-3 [9] = test: Antiproliferative activity against human PC3 cells after 48 hrs by SRB assay; assay type: functional, cell-based; conditions: PC-3, 48 h
A-431 = test: Antiproliferative activity against human A431 cells assessed as growth inhibition at 10 uM after 48 hrs by SRB assay; assay type: functional; conditions: A-431, 48 h, read-out: GI
HL-60 [10] = test: Cell cycle arrest in human HL60 cells assessed as accumulation at S phase at 20 uM after 24 hrs using propidium iodide staining by flow cytometry (reference value: 50%); assay type: functional
HL-60 [11] = test: Antiproliferative activity against human HL60 cells assessed as growth inhibition at 10 uM after 48 hrs by SRB assay; assay type: functional; conditions: HL-60, 48 h, read-out: GI
HL-60 [12] = test: Cell cycle arrest in human HL60 cells assessed as accumulation at G1 phase at 20 uM after 24 hrs using propidium iodide staining by flow cytometry (reference value: 40%); assay type: functional
T47D [13] = test: Antiproliferative activity against human T47D cells assessed as growth inhibition at 10 uM after 48 hrs by SRB assay; assay type: functional; conditions: read-out: GI
HL-60 [14] = test: Cell cycle arrest in human HL60 cells assessed as accumulation at G2 phase at 5 uM after 24 hrs using propidium iodide staining by flow cytometry (reference value: 10%); assay type: functional
T98G = test: Antiproliferative activity against human T98G cells assessed as growth inhibition at 10 uM after 48 hrs by SRB assay; assay type: functional; conditions: read-out: GI
HL-60 [15] = test: Cell cycle arrest in human HL60 cells assessed as accumulation at S phase at 30 uM after 24 hrs using propidium iodide staining by flow cytometry (reference value: 50%); assay type: functional
HL-60 [16] = test: Cell cycle arrest in human HL60 cells assessed as accumulation at S phase at 5 uM after 24 hrs using propidium iodide staining by flow cytometry (reference value: 50%); assay type: functional
HL-60 [17] = test: Induction of apoptosis in human HL60 cells assessed as loss of mitochondrial potential at 5 uM after 24 hrs using rhodamine-123 staining by flow cytometric analysis (reference value: 2%); assay type: functional
HL-60 [18] = test: Antiproliferative activity against human HL60 cells after 48 hrs by SRB assay; assay type: functional, cell-based; conditions: HL-60, 48 h
T47D [19] = test: Antiproliferative activity against human T47D cells after 48 hrs by SRB assay; assay type: functional, cell-based
HL-60 [20] = test: Induction of apoptosis in human HL60 cells assessed as loss of mitochondrial potential at 20 uM after 24 hrs using rhodamine-123 staining by flow cytometric analysis (reference value: 2%); assay type: functional
HL-60 [21] = test: Cell cycle arrest in human HL60 cells assessed as accumulation at G2 phase at 20 uM after 24 hrs using propidium iodide staining by flow cytometry (reference value: 10%); assay type: functional
HL-60 [22] = test: Induction of apoptosis in human HL60 cells at 30 uM after 24 hrs using propidium iodide staining by flow cytometry (reference value: 5%); assay type: functional
HL-60 [23] = test: Induction of apoptosis in human HL60 cells assessed as reduction of procaspase-3 expression after 24 hrs by Western blot analysis; assay type: functional, cell-based
Method in brief: (§1)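 Cells treated 24 h (HL-60 at 5, 20, 30 µM; A549 at 1, 3, 10 µM); RIPA lysates, 70 µg protein resolved by SDS-PAGE, transferred to PVDF, blocked in 5% milk, probed for PARP-1 and procaspase-3 with HRP secondaries, ECL detection.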

A549 [24] = test: Antiproliferative activity against human A549 cells assessed as growth inhibition at 10 uM after 48 hrs by SRB assay; assay type: functional; conditions: A549, 48 h, read-out: GI
[25] = Antiproliferative activity against human NCI-H322 cells assessed as growth inhibition at 10 uM after 48 hrs by SRB assay; assay type: functional; conditions: NCI-H322, 48 h, read-out: GI
HL-60 [26] = test: Induction of apoptosis in human HL60 cells assessed as cleavage of PARP1 after 24 hrs by Western blot analysis; assay type: functional, cell-based; method in brief: as §1
HL-60 [27] = test: Induction of apoptosis in human HL60 cells at 5 uM after 24 hrs using propidium iodide staining by flow cytometry (reference value: 5%); assay type: functional
HL-60 [28] = test: Induction of apoptosis in human HL60 cells at 20 uM after 24 hrs using propidium iodide staining by flow cytometry (reference value: 5%); assay type: functional
HL-60 [29] = test: Cell cycle arrest in human HL60 cells assessed as accumulation at G1 phase at 5 uM after 24 hrs using propidium iodide staining by flow cytometry (reference value: 40%); assay type: functional

With `c1ccc(Nc2nc3c(N4CCOCC4)ncnc3s2)cc1` the IC50 (A549 [1]) was 13 µM, the Activity (HL-60 [2]) was 5% and the IC50 [3] was 54 µM. It also gave an Activity (HL-60 [4]) of 41%, an Activity (HL-60 [5]) of 26% and an inhibition of growth at 10 µM [6] of 12%. For the same molecule, the inhibition of growth at 10 µM (PC-3 [7]) was 45%, the Activity (HL-60 [8]) was “Active” and the IC50 (PC-3 [9]) was 17 µM. For the same molecule, the inhibition of growth at 10 µM (A-431) was 4%, the Activity (HL-60 [10]) was 42% and the inhibition of growth at 10 µM (HL-60 [11]) was 59%. The Activity (HL-60 [12]) was 51%, the inhibition of growth at 10 µM (T47D [13]) was 12% and the Activity (HL-60 [14]) was 12%. For the same molecule, the inhibition of growth at 10 µM (T98G) was 26%, the Activity (HL-60 [15]) was 54% and the Activity (HL-60 [16]) was 45%. It also gave an Activity (HL-60 [17]) of 9%, an IC50 (HL-60 [18]) of 8 µM and an IC50 (T47D [19]) of 59 µM. For the same molecule, the Activity (HL-60 [20]) was 16%, the Activity (HL-60 [21]) was 7% and the Activity (HL-60 [22]) was 24%. The Activity (HL-60 [23]) was “Dose-dependent effect”, the inhibition of growth at 10 µM (A549 [24]) was 38% and the inhibition of growth at 10 µM [25] was 7%. For the same molecule, the Activity (HL-60 [26]) was “Dose-dependent effect”, the Activity (HL-60 [27]) was 9% and the Activity (HL-60 [28]) was 12%. It also gave an Activity (HL-60 [29]) of 43%.

`CCN1CCN(c2ncnc3sc(Nc4ccccc4)nc23)CC1` showed an inhibition of growth at 10 µM [6] of 9%, an inhibition of growth at 10 µM (PC-3 [7]) of 19% and an inhibition of growth at 10 µM (A-431) of 0%. The inhibition of growth at 10 µM (HL-60 [11]) was 24%, the inhibition of growth at 10 µM (T47D [13]) was 29% and the inhibition of growth at 10 µM (T98G) was 19%. It also gave an inhibition of growth at 10 µM (A549 [24]) of 25% and an inhibition of growth at 10 µM [25] of 27%.

For `CN1CCN(c2ncnc3sc(Nc4ccc(Cl)cc4)nc23)CC1`, the inhibition of growth at 10 µM [6] was 5%, the inhibition of growth at 10 µM (PC-3 [7]) was 18% and the inhibition of growth at 10 µM (A-431) was 21%. For the same molecule, the inhibition of growth at 10 µM (HL-60 [11]) was 20%, the inhibition of growth at 10 µM (T47D [13]) was 21% and the inhibition of growth at 10 µM (T98G) was 20%. It also gave an inhibition of growth at 10 µM (A549 [24]) of 18% and an inhibition of growth at 10 µM [25] of 10%.

With `Clc1ccc(Nc2nc3c(N4CCOCC4)ncnc3s2)cc1` the inhibition of growth at 10 µM [6] was 21%, the inhibition of growth at 10 µM (PC-3 [7]) was 39% and the inhibition of growth at 10 µM (A-431) was 0%. It also gave an inhibition of growth at 10 µM (HL-60 [11]) of 33%, an inhibition of growth at 10 µM (T47D [13]) of 40% and an inhibition of growth at 10 µM (T98G) of 22%. The inhibition of growth at 10 µM (A549 [24]) was 24% and the inhibition of growth at 10 µM [25] was 42%.

`Clc1ncnc2sc(Nc3ccccc3)nc12` showed an inhibition of growth at 10 µM [6] of 4%, an inhibition of growth at 10 µM (PC-3 [7]) of 20% and an inhibition of growth at 10 µM (A-431) of 1%. It also gave an inhibition of growth at 10 µM (HL-60 [11]) of 21%, an inhibition of growth at 10 µM (T47D [13]) of 22% and an inhibition of growth at 10 µM (T98G) of 1%. The inhibition of growth at 10 µM (A549 [24]) was 3% and the inhibition of growth at 10 µM [25] was 0%.

`c1ccc(Nc2nc3c(N4CCC(N5CCCCC5)CC4)ncnc3s2)cc1` showed an inhibition of growth at 10 µM [6] of 23%, an inhibition of growth at 10 µM (PC-3 [7]) of 34% and an inhibition of growth at 10 µM (A-431) of 10%. It also gave an inhibition of growth at 10 µM (HL-60 [11]) of 39%, an inhibition of growth at 10 µM (T47D [13]) of 21% and an inhibition of growth at 10 µM (T98G) of 13%. For the same molecule, the inhibition of growth at 10 µM (A549 [24]) was 19% and the inhibition of growth at 10 µM [25] was 30%.

For `CN(C)c1ncnc2sc(Nc3ccc(Cl)cc3)nc12`, the inhibition of growth at 10 µM [6] was 28%, the inhibition of growth at 10 µM (PC-3 [7]) was 28% and the inhibition of growth at 10 µM (A-431) was 0%. It also gave an inhibition of growth at 10 µM (HL-60 [11]) of 39%, an inhibition of growth at 10 µM (T47D [13]) of 21% and an inhibition of growth at 10 µM (T98G) of 23%. For the same molecule, the inhibition of growth at 10 µM (A549 [24]) was 23% and the inhibition of growth at 10 µM [25] was 6%.

In the case of `COc1ccc(Nc2nc3c(Cl)ncnc3s2)cc1`, the inhibition of growth at 10 µM [6] is reported as 0%, the inhibition of growth at 10 µM (PC-3 [7]) is reported as 26% and the inhibition of growth at 10 µM (A-431) is reported as 9%. For the same molecule, the inhibition of growth at 10 µM (HL-60 [11]) was 31%, the inhibition of growth at 10 µM (T47D [13]) was 19% and the inhibition of growth at 10 µM (T98G) was 4%. It also gave an inhibition of growth at 10 µM (A549 [24]) of 0% and an inhibition of growth at 10 µM [25] of 25%.

`Clc1ccc(Nc2nc3c(N4CCCC4)ncnc3s2)cc1` gave an inhibition of growth at 10 µM [6] of 37%, an inhibition of growth at 10 µM (PC-3 [7]) of 31% and an inhibition of growth at 10 µM (A-431) of 17%. For the same molecule, the inhibition of growth at 10 µM (HL-60 [11]) was 41%, the inhibition of growth at 10 µM (T47D [13]) was 38% and the inhibition of growth at 10 µM (T98G) was 6%. It also gave an inhibition of growth at 10 µM (A549 [24]) of 26% and an inhibition of growth at 10 µM [25] of 27%.
